Holding throughout (assay type): cell-based
The target of assay [1] is T1, von Hippel-Lindau disease tumor suppressor/Mitogen-activated protein kinase kinase kinase 11 (Homo sapiens, UniProt Q16584+P40337). Description: PROTAC activity at VHL/MLK3 in human MDA-MB-468 cells assessed as protein degradation at 1 uM measured after 24 hrs by immunoblot analysis. In outline:
(§1)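 MCF-7 and MDA-MB-468 cells were treated for 24 h across 0.1–5 μM, with DMSO as control. MLK3 was immunoblotted and quantified as percent remaining versus concentration, from which DC50 and Dmax were derived.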
On the technique in general: Immunoblotting shows a protein as a band on a membrane.

The target in assay [2] is T1, von Hippel-Lindau disease tumor suppressor/Mitogen-activated protein kinase kinase kinase 11. Nature of the assay: PROTAC activity at VHL/MLK3 in human MCF7 cells assessed as protein degradation at 1 uM measured after 24 hrs by immunoblot analysis. In short, it runs like this:
as §1

Assay [3] has the same target. Nature of the assay: PROTAC activity at VHL/DOX-inducible MLK3 (unknown origin) overexpressed in human HCC1806 cells assessed as protein degradation at 0.25 to 1 uM measured after 24 hrs by immunoblot analysis. The note with it: dose 0.25-1 µM.
Assay [4] has as its target Mitogen-activated protein kinase kinase kinase 11 (Homo sapiens) (UniProt Q16584). Description: Induction of degradation of DOX-inducible MLK3 (unknown origin) overexpressed in human MCF7 cells at 0.5 to 1 uM measured after 24 hrs by immunoblot analysis. The settings on record: dose 0.5-1 µM.
Assay [5] shares this target. Nature of the assay: Induction of degradation of DOX-inducible MLK3 (unknown origin) overexpressed in human MDA-MB-468 cells at 0.5 to 1 uM measured after 24 hrs by immunoblot analysis. The note with it: dose 0.5-1 µM.

The source made the active and inactive calls. The calls are words filed in the database; no cut-off is given here.

T1 sequence (P40337 whole entry, looked up): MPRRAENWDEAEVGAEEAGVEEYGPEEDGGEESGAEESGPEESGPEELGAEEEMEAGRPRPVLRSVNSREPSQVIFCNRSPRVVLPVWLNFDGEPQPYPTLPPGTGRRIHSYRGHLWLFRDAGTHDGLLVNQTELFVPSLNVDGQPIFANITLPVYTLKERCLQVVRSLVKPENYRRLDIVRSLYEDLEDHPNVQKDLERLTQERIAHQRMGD
T1 sequence (Q16584 whole entry, looked up): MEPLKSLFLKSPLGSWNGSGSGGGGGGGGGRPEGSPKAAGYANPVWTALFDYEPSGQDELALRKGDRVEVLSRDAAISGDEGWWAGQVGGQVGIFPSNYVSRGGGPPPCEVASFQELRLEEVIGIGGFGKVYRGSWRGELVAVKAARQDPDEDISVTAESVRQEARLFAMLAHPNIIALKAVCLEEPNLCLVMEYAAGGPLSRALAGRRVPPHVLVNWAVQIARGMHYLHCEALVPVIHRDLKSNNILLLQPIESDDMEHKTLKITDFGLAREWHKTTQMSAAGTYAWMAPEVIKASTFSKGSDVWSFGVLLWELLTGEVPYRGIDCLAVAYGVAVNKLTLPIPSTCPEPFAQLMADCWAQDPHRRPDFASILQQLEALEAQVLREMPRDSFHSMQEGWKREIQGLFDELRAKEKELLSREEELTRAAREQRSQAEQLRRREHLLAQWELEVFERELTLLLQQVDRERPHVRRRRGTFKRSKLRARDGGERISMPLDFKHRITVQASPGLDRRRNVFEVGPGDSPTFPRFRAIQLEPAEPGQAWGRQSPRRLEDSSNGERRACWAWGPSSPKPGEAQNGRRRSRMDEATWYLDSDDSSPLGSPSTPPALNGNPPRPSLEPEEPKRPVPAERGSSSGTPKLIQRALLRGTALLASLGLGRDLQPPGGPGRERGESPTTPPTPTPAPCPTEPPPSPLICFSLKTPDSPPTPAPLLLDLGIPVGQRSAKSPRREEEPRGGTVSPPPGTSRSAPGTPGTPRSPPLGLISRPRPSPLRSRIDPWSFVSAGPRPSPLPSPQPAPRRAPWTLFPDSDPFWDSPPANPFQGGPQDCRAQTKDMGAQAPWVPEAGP
Mitogen-activated protein kinase kinase kinase 11 (Homo sapiens), sequence (Q16584 whole entry, looked up): as above

As to `CCSCc1ccc2c(c1)c1c3c(c4c5cc(CSCC)ccc5n5c4c1n2[C@H]1C[C@](O)(C(=O)NCCOCCOCCOCC(=O)N[C@H](C(=O)N2C[C@@H](O)C[C@H]2C(=O)N[C@@H](C)c2ccc(-c4scnc4C)cc2)C(C)(C)C)[C@]5(C)O1)CNC3=O`, the result in assay [1], in assay [2] and in assay [3] was inactive.

In the case of `CCSCc1ccc2c(c1)c1c3c(c4c5cc(CSCC)ccc5n5c4c1n2[C@H]1C[C@](O)(C(=O)OC)[C@]5(C)O1)CNC3=O`, the outcome in assay [4] and in assay [5] was inactive.

Values taken from ChEMBL document CHEMBL5579886, “Selective Degradation of MLK3 by a Novel CEP1347-VHL-02 PROTAC Compound Limits the Oncogenic Potential of TNBC” (J Med Chem, 2024).
